These results are taken from ChEMBL document CHEMBL1156049, “Potent biphenyl- and 3-phenyl pyridine-based inhibitors of acetyl-CoA carboxylase” (Bioorg Med Chem Lett, 2009).

Bounds are passed on as bounds.

One assay deals with Acetyl-CoA carboxylase 2 (Homo sapiens, UniProt O00763). Nature of the assay: Inhibition of human recombinant ACC 2 expressed in baculovirus expression system by FAS-coupled assay. The method in brief:
(§1)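 Recombinant human ACC1 or ACC2 (baculovirus-expressed, purified), 2-4.5 nM, preincubated 10 min with compound in DMSO and FAS (1 µg/assay) in 50 mM HEPES pH 7.5, 10 mM sodium citrate, 20 mM MgCl2, 6 mM NaHCO3. Substrate mix then added: 2.4 µM [3H]acetyl-CoA, 47.6 µM acetyl-CoA, 100 µM NADPH, 0.125 mM ATP. Run 30 min at room temperature, stopped with EDTA. [3H]palmitic acid counted on phospholipid FlashPlate. IC50 averaged from 2–4 experiments.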

The next assay deals with Acetyl-CoA carboxylase 1 (Homo sapiens, UniProt Q13085). The assay can be described thus: Inhibition of human recombinant ACC 1 expressed in baculovirus expression system by FAS-coupled assay. The method in brief: as §1
For assay [1], the species on record is Homo sapiens. The assay can be described thus: Selectivity ratio of IC50 for human ACC 2 to IC50 for human ACC 1.
Assay [2] is filed under the species Homo sapiens. The assay can be described thus: Selectivity ratio of IC50 for human ACC 1 to IC50 for human ACC 2.

For orientation: IC50 means the midpoint of a concentration-inhibition curve.

Sequence of Acetyl-CoA carboxylase 2 (O00763 whole entry): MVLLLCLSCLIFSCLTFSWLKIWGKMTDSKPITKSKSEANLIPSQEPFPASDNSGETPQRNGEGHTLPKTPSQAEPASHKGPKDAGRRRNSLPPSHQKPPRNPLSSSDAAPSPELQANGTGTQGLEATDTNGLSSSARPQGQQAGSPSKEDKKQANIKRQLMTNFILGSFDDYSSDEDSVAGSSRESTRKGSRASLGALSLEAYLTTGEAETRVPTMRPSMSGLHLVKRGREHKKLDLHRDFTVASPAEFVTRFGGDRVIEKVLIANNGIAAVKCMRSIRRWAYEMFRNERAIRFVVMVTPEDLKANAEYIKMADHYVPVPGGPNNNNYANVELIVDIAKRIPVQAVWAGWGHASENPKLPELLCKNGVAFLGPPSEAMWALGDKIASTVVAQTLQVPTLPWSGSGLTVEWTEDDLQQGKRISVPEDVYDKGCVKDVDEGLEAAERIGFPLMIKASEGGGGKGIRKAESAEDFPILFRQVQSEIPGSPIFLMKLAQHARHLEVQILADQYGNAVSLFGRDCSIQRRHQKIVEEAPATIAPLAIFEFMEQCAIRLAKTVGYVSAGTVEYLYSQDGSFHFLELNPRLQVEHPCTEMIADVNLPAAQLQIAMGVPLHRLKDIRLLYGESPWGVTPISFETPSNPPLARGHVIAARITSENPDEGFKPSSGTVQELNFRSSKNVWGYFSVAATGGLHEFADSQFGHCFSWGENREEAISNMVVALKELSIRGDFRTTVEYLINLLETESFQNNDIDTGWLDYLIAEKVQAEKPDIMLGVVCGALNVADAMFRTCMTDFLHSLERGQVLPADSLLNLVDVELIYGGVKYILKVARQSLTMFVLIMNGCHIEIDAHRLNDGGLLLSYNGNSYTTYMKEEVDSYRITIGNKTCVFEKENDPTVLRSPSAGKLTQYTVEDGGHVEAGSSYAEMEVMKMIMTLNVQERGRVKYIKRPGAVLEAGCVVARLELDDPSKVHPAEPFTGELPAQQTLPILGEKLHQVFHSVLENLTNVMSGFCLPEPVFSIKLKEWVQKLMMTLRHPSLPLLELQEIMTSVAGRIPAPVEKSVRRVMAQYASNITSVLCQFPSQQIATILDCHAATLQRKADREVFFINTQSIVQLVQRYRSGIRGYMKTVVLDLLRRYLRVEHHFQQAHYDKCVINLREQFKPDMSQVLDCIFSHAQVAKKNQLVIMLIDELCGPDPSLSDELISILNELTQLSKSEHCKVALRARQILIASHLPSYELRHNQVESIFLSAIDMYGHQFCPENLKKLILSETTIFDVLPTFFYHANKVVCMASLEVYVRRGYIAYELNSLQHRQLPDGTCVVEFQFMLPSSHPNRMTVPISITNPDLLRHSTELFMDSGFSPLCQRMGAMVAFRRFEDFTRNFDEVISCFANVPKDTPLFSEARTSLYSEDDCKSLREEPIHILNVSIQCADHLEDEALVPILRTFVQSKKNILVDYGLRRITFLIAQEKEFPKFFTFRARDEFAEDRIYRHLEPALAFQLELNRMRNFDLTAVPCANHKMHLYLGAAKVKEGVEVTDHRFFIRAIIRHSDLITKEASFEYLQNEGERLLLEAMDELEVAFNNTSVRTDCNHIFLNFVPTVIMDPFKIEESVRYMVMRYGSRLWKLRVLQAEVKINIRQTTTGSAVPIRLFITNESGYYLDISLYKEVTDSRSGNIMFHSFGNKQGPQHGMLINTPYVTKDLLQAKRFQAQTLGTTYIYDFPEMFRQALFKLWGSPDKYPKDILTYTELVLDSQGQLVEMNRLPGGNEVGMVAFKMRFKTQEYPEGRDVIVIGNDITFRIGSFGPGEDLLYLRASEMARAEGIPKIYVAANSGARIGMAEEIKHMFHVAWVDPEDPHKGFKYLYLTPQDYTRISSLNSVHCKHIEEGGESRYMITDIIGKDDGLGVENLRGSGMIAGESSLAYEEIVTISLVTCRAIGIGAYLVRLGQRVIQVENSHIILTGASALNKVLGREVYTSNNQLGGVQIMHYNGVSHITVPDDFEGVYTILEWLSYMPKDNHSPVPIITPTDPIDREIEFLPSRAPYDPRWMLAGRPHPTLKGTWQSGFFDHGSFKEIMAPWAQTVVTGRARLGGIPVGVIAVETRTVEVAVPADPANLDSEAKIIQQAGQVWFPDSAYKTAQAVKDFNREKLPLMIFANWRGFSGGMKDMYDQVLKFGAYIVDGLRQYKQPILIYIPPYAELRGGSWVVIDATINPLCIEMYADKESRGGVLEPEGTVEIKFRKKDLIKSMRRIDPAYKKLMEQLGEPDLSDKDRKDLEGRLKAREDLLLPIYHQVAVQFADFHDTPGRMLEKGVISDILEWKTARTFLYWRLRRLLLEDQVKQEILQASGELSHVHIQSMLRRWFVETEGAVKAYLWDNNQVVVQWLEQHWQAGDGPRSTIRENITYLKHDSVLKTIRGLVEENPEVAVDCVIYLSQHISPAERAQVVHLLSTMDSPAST

`CC(=O)NC(C)c1ccc(-c2ccc(Oc3ccc(Cc4ccccc4)cc3)cc2)cc1` (stereo unspecified): the values for the IC50 on Acetyl-CoA carboxylase 2 and at Acetyl-CoA carboxylase 1 were 945 nM and 39 nM, respectively. Also, the Selectivity ratio in the assay filed under Homo sapiens [1] came out at 24.

Turning to `CCOc1ccc(Oc2ccc(-c3ccc(C(C)NC(C)=O)cc3)cn2)cc1` (stereo unspecified), the IC50 on Acetyl-CoA carboxylase 2 was 274 nM; on Acetyl-CoA carboxylase 1 it was above 30000 nM. In addition, the Selectivity ratio in the assay filed under Homo sapiens [2] was above 100.

With `CCCOc1ccc(Oc2ccc(-c3ccc(C(C)NC(C)=O)cc3)cn2)cc1` (stereo unspecified), the IC50 was 18 nM on Acetyl-CoA carboxylase 2 and 110 nM on Acetyl-CoA carboxylase 1. Also, the Selectivity ratio in the assay listed under Homo sapiens [2] was found to be 6.

`CCCOc1ccc(Oc2ccc(-c3ccc([C@@H](C)NC(C)=O)cc3)cn2)cc1`: the IC50 is 777 nM at Acetyl-CoA carboxylase 2 and above 30000 nM on Acetyl-CoA carboxylase 1.

`CCCOc1ccc(Oc2ccc(-c3ccc(C(C)NC(=O)OCC)cc3)cn2)cc1` (stereo unspecified): the IC50 on Acetyl-CoA carboxylase 2 was found to be 227 nM; on Acetyl-CoA carboxylase 1 it was 8150 nM.

On to `COCCc1ccc(Oc2ccc(-c3ccc(C(C)NC(C)=O)cc3)cc2)cc1` (stereo unspecified), for which the values for the IC50 at Acetyl-CoA carboxylase 2 and on Acetyl-CoA carboxylase 1 were above 30000 nM and 89 nM, respectively. For the same molecule, the Selectivity ratio in the assay listed under Homo sapiens [1] was above 300.

On to `CC(=O)NC(C)c1ccc(-c2ccc(Oc3ccc(OC(C)C)cc3)cc2C)c(C)c1` (stereo unspecified), for which the figures for the IC50 at Acetyl-CoA carboxylase 2 and on Acetyl-CoA carboxylase 1 were 88 nM and 592 nM, respectively.

`CCCOc1ccc(Oc2ccc(-c3ccc(C(C)NC(=O)COC)cc3)cc2)cc1` (stereo unspecified): the figures for the IC50 at Acetyl-CoA carboxylase 2 and at Acetyl-CoA carboxylase 1 were 718 nM and 753 nM, respectively.

For `CCCOc1ccc(Oc2ccc(-c3ccc(C(C)NC(C)=O)cc3)cc2)cc1` (stereo unspecified), the values for the 50% inhibitory concentration (IC50) on Acetyl-CoA carboxylase 2 and on Acetyl-CoA carboxylase 1 were 14 nM and 17 nM, respectively.

For the molecule `CC(=O)NC(C)c1ccc(-c2ccc(Oc3cccc(Oc4ccccc4)c3)nc2)cc1` (stereo unspecified), the concentration for half-maximal inhibition (IC50) stood at 32 nM at Acetyl-CoA carboxylase 2 and 49 nM on Acetyl-CoA carboxylase 1.

With `CC(=O)NC(C)c1ccc(-c2ccc(Oc3ccc(OCc4ccccc4)cc3)cc2)cc1` (stereo unspecified), the half-inhibitory concentration (IC50) on Acetyl-CoA carboxylase 2 and at Acetyl-CoA carboxylase 1 was above 30000 nM in each case.

In the case of `CC(=O)NC(C)c1ccc(-c2ccc(Oc3ccc(Oc4ccccc4)cc3)cc2)cc1` (stereo unspecified), the IC50 on Acetyl-CoA carboxylase 2 came out at 7 nM; on Acetyl-CoA carboxylase 1 it was 14 nM.

Regarding `CCCOc1ccc(Oc2ccc(-c3ccc(C(C)NC(=O)CCC)cc3)cn2)cc1` (stereo unspecified), the half-inhibitory concentration (IC50) at Acetyl-CoA carboxylase 2 was 494 nM; at Acetyl-CoA carboxylase 1, 4200 nM.

With `CCCOc1ccc(Oc2ccc(-c3ccc(C(C)NC(=O)CC)cc3)cc2)cc1` (stereo unspecified), the results for the IC50 at Acetyl-CoA carboxylase 2 and at Acetyl-CoA carboxylase 1 were 202 nM and 47 nM, respectively.

`CCOc1ccc(Oc2ccc(-c3ccc(C(C)NC(C)=O)cc3)cc2)cc1` (stereo unspecified): the concentration for half-maximal inhibition (IC50) at Acetyl-CoA carboxylase 2 turned out to be 119 nM; on Acetyl-CoA carboxylase 1 it was 1630 nM. Also, the Selectivity ratio in the assay filed under Homo sapiens [2] was determined as 14.

Regarding `CCCOc1ccc(Oc2ccc(-c3ccc([C@H](C)NC(C)=O)cc3)cn2)cc1`, the IC50 on Acetyl-CoA carboxylase 2 worked out at 8 nM; on Acetyl-CoA carboxylase 1, 35 nM.

With `CCCc1ccc(Oc2ccc(-c3ccc(C(C)NC(C)=O)cc3)cc2)cc1` (stereo unspecified), the half-maximal inhibitory concentration (IC50) is 114 nM at Acetyl-CoA carboxylase 2 and 81 nM on Acetyl-CoA carboxylase 1.

Take `CC(=O)NC(C)c1ccc(-c2ccc(Oc3ccc(OC(C)C)cc3)nc2)cc1` (stereo unspecified): the values for the half-inhibitory concentration (IC50) at Acetyl-CoA carboxylase 2 and at Acetyl-CoA carboxylase 1 were 93 nM and 415 nM, respectively.

As for `CCOc1cccc(Oc2ccc(-c3ccc(C(C)NC(C)=O)cc3)cc2)c1` (stereo unspecified), the concentration for half-maximal inhibition (IC50) on Acetyl-CoA carboxylase 2 was determined as 102 nM; on Acetyl-CoA carboxylase 1, 8580 nM. Also, the Selectivity ratio in the assay filed under Homo sapiens [2] came to 84.

As for `CCCOc1ccc(Oc2ccc(-c3ccc(C(C)NC(=O)C(C)C)cc3)cn2)cc1` (stereo unspecified), the IC50 at Acetyl-CoA carboxylase 2 came out at 156 nM; on Acetyl-CoA carboxylase 1, 451 nM.

Turning to `CC(=O)NC(C)c1ccc(-c2ccc(Oc3ccc(-c4c(O)ccc5c4CCCC5)cc3)cc2)cc1` (stereo unspecified), the IC50 turned out to be 268 nM on Acetyl-CoA carboxylase 2 and 140 nM at Acetyl-CoA carboxylase 1.

For the molecule `CCCOc1ccc(Oc2ccc(-c3ccc(C(C)NC(=O)C(C)O)cc3)cc2)cc1` (racemic), the values for the half-inhibitory concentration (IC50) on Acetyl-CoA carboxylase 2 and on Acetyl-CoA carboxylase 1 were 1840 nM and 2060 nM, respectively.

Regarding `CCCCC(=O)NC(C)c1ccc(-c2ccc(Oc3ccc(OCCC)cc3)nc2)cc1` (stereo unspecified), the IC50 at Acetyl-CoA carboxylase 2 was 1510 nM; on Acetyl-CoA carboxylase 1, above 30000 nM.

As for `CCCOc1ccc(Oc2ccc(-c3ccc(C(C)NC(=O)C4CC4)cc3)cn2)cc1` (stereo unspecified), the IC50 on Acetyl-CoA carboxylase 2 stood at 141 nM; at Acetyl-CoA carboxylase 1, 319 nM.

As for `CCCOc1ccc(Oc2ccc(-c3ccc(C(C)NC(=O)CC)cc3)cn2)cc1` (stereo unspecified), the results for the concentration for half-maximal inhibition (IC50) at Acetyl-CoA carboxylase 2 and on Acetyl-CoA carboxylase 1 were 35 nM and 69 nM, respectively. For the same molecule, the Selectivity ratio in the assay listed under Homo sapiens [2] was 2.

Turning to `COc1cccc(Oc2ccc(-c3ccc(C(C)NC(C)=O)cc3)cc2)c1` (stereo unspecified), the half-maximal inhibitory concentration (IC50) on Acetyl-CoA carboxylase 2 was 373 nM; at Acetyl-CoA carboxylase 1 it was above 30000 nM. For the same molecule, the Selectivity ratio in the assay filed under Homo sapiens [2] was above 80.

For the molecule `CCCOc1ccc(Oc2ccc(-c3ccc(C(C)NC(=O)C(C)C)cc3)cc2)cc1` (stereo unspecified), the half-maximal inhibitory concentration (IC50) on Acetyl-CoA carboxylase 2 turned out to be 214 nM; on Acetyl-CoA carboxylase 1, 188 nM.

Turning to `CC(=O)NC(C)c1ccc(-c2ccc(Oc3ccc(OCc4ccccc4)cc3)nc2)cc1` (stereo unspecified), the IC50 worked out at 117 nM on Acetyl-CoA carboxylase 2 and 58 nM on Acetyl-CoA carboxylase 1.

Take `CC(=O)NC(C)c1ccc(-c2ccc(Oc3cccc(Oc4ccccc4)c3)cc2)cc1` (stereo unspecified): the concentration for half-maximal inhibition (IC50) at Acetyl-CoA carboxylase 2 stood at 16 nM; on Acetyl-CoA carboxylase 1, 41 nM.

For `CCCOc1ccc(Oc2ccc(-c3ccc(C(C)NC(=O)COC)cc3)cn2)cc1` (stereo unspecified), the IC50 was 881 nM at Acetyl-CoA carboxylase 2 and above 30000 nM on Acetyl-CoA carboxylase 1.

Consider `CC(=O)NC(C)c1ccc(-c2ccc(Oc3ccc(OC(C)C)cc3)cc2C)cc1` (stereo unspecified), for which the half-maximal inhibitory concentration (IC50) at Acetyl-CoA carboxylase 2 was determined as 35 nM; on Acetyl-CoA carboxylase 1 it was 16 nM.

With `CCCCC(=O)NC(C)c1ccc(-c2ccc(Oc3ccc(OCCC)cc3)cc2)cc1` (stereo unspecified), the IC50 on Acetyl-CoA carboxylase 2 and at Acetyl-CoA carboxylase 1 was above 30000 nM throughout.

In the case of `CCCOc1ccc(Oc2ccc(-c3ccc(C(C)NC(=O)C4CC4)cc3)cc2)cc1` (stereo unspecified), the values for the IC50 on Acetyl-CoA carboxylase 2 and on Acetyl-CoA carboxylase 1 were 550 nM and 296 nM, respectively.

As for `CC(=O)NC(C)c1ccc(-c2ccc(Oc3ccc(OC(C)C)cc3)cc2)cc1` (stereo unspecified), the IC50 at Acetyl-CoA carboxylase 2 came to 33 nM; on Acetyl-CoA carboxylase 1, 17 nM.

For the molecule `CC(=O)NC(C)c1ccc(-c2ccc(Oc3ccc(OC(C)C)cc3)cc2)c(C)c1` (stereo unspecified), the IC50 at Acetyl-CoA carboxylase 2 is 303 nM; at Acetyl-CoA carboxylase 1 it was 2490 nM.

Consider `CCCOc1ccc(Oc2ccc(-c3ccc(C(C)NC(=O)c4cn[nH]c4)cc3)cn2)cc1` (stereo unspecified), for which the IC50 is 2540 nM on Acetyl-CoA carboxylase 2 and above 30000 nM on Acetyl-CoA carboxylase 1.

With `CCCOc1ccc(Oc2ccc(-c3ccc(C(C)NC(=O)OCC)cc3)cc2)cc1` (stereo unspecified), the IC50 on Acetyl-CoA carboxylase 2 was 3100 nM; at Acetyl-CoA carboxylase 1 it was above 30000 nM.

Turning to `CC(=O)NC(C)c1ccc(-c2ccc(Oc3ccc(C(=O)c4ccccc4)cc3)cc2)cc1` (stereo unspecified), the IC50 on Acetyl-CoA carboxylase 2 came to 113 nM; at Acetyl-CoA carboxylase 1, 35 nM.

`CCCOc1cccc(Oc2ccc(-c3ccc(C(C)NC(C)=O)cc3)cc2)c1` (stereo unspecified): the 50% inhibitory concentration (IC50) on Acetyl-CoA carboxylase 2 came to 12 nM; at Acetyl-CoA carboxylase 1, 13 nM.

As for `CCCOc1ccc(Oc2ccc(-c3ccc(C(C)NC(=O)CCC)cc3)cc2)cc1` (stereo unspecified), the half-maximal inhibitory concentration (IC50) on Acetyl-CoA carboxylase 2 was above 30000 nM; at Acetyl-CoA carboxylase 1, 2770 nM.

On to `CCCOc1cccc(Oc2ccc(-c3ccc(C(C)NC(=O)c4cn[nH]c4)cc3)cc2)c1` (stereo unspecified), for which the results for the 50% inhibitory concentration (IC50) at Acetyl-CoA carboxylase 2 and on Acetyl-CoA carboxylase 1 were 609 nM and 36 nM, respectively. In addition, the Selectivity ratio in the assay filed under Homo sapiens [1] was 17.
